Source: ChEMBL document CHEMBL3877272, “Synthesis and anti-mitotic activity of 6,7-dihydro-4H-isothiazolo[4,5-b]pyridin-5-ones: In vivo and cell-based studies” (Eur J Med Chem, 2017)
Active and inactive are the calls of the source.

Legend:
Paracentrotus lividus [1] = test: Antimitotic activity in sea urchin embryo assessed as cleavage alteration exposed 8 to 15 mins after fertilization 45 to 55 mins before first mitotic cycle completion measured at 2.5 to 5.5 hrs post dose; assay type: functional
In short: (§1)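 Paracentrotus lividus eggs, fertilized in filtered seawater, cultured as monolayer (up to 2000 embryos/mL) at room temperature. Exposed 8–15 min post-fertilization to 2-fold decreasing concentrations (DMSO stock diluted in EtOH; final DMSO ≤0.05%, EtOH ≤1%). Cleavage alteration scored at 8-cell, arrest at early blastula stage (2.5–5.5 h). Effective threshold concentration reported; duplicate measurements.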

Paracentrotus lividus [2] = test: Antimitotic activity in sea urchin embryo assessed as cleavage arrest exposed 8 to 15 mins after fertilization 45 to 55 mins before first mitotic cycle completion measured at 2.5 to 5.5 hrs post dose; assay type: functional; in short: as §1
Paracentrotus lividus [3] = test: Antimitotic activity in sea urchin free-swimming blastulae assessed as microtubule destabilization by measuring embryo spinning exposed 8 to 10 hrs after fertilization measured after 15 mins to 20 hrs; assay type: functional, Blastula
In short: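 Free-swimming P. lividus blastulae just after hatching (8–10 h post-fertilization) from same culture, exposed in seawater to 2-fold decreasing concentrations (DMSO stock diluted in EtOH). Settling to well bottom with rapid spinning around animal-vegetal axis scored by light microscopy over 15 min–20 h. Effective threshold concentration; duplicate measurements.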

[4] = Antiproliferative activity against human NCI60 cells at 10 uM after 48 hrs by SRB assay relative to control; assay type: functional; conditions: NCI60, 48 h, read-out: GI
[5] = Solubility in seawater assessed as micro-crystal formation at 4 uM by light microscopy; assay type: physicochemical
In short: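 Compound from 10 mM DMSO stock diluted 10-fold in 96% EtOH, added to seawater with sea urchin embryos; microcrystal formation checked by light microscopy.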

[6] = Antiproliferative activity against human OVCAR8 cells measured after 3 to 4 days by Celltiter-Glo luminescent cell viability assay; assay type: functional; conditions: OVCAR-8
[7] = Antiproliferative activity against human NCI-H1975 cells measured after 96 hrs by Celltiter-Glo assay; assay type: functional, cell-based; conditions: NCI-H1975, 96 h
In short: (§2)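 Cells plated 24 h, then treated 96 h with 0.1% DMSO or concentrations […]; growth by CellTiter-Glo luminescence, normalized to DMSO control; IC50 from dose–response curves by logistic nonlinear regression; mean of three independent experiments.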

[8] = Antiproliferative activity against human TOV112D cells measured after 96 hrs by Celltiter-Glo assay; assay type: functional, cell-based; in short: as §2
[9] = Antiproliferative activity against human Caov3 cells measured after 96 hrs by Celltiter-Glo assay; assay type: functional, cell-based; conditions: Caov-3, 96 h; in short: as §2
[10] = Antiproliferative activity against human MDA-MB-468 cells measured after 96 hrs by Celltiter-Glo assay; assay type: functional, cell-based; conditions: MDA-MB-468, 96 h; in short: as §2
[11] = Antiproliferative activity against human MDA-MB-435 cells measured after 48 hrs by SRB assay; assay type: functional, cell-based; conditions: MDA-MB-435, 48 h
[12] = Antiproliferative activity against human MDA-MB-231 cells measured after 96 hrs by Celltiter-Glo assay; assay type: functional, cell-based; conditions: MDA-MB-231, 96 h; in short: as §2
[13] = Antiproliferative activity against human NCI60 cells measured after 48 hrs by SRB assay; assay type: functional; conditions: NCI60, 48 h
[14] = Antiproliferative activity against human MDA-MB-468 cells measured after 48 hrs by SRB assay; assay type: functional, cell-based; conditions: MDA-MB-468, 48 h
[15] = Antiproliferative activity against human NCI/ADR-RES cells measured after 3 to 4 days by Celltiter-Glo luminescent cell viability assay; assay type: functional
[16] = Antiproliferative activity against human MDA-MB-435 cells measured after 96 hrs by Celltiter-Glo assay; assay type: functional, cell-based; conditions: MDA-MB-435, 96 h; in short: as §2
[17] = Antiproliferative activity against human MDA-MB-DYT2 cells measured after 96 hrs by Celltiter-Glo assay; assay type: functional, cell-based; in short: as §2
Paracentrotus lividus [18] = test: In vivo microtubule destabilizing activity in sea urchin embryo assessed as tuberculate egg formation exposed 8 to 15 mins after fertilization 45 to 55 mins before first mitotic cycle completion measured at 2.5 to 5.5 hrs post dose; assay type: functional
In short: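 Paracentrotus lividus eggs from KCl-induced spawning, fertilized and cultured in filtered seawater at room temperature, up to 2000 embryos/mL. Compounds came from 10 mM DMSO stocks diluted 10-fold in 96% EtOH; tolerated solvent limits were 0.05% DMSO and 1% EtOH. Eggs were exposed to 2-fold decreasing concentrations and scored by light microscopy. The result is the effective threshold concentration, measured in duplicate.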

Paracentrotus lividus [19] = test: Antimitotic activity in early pluteus stage of sea urchin embryo assessed as growth inhibition of skeletal spicules at 1 uM; assay type: functional, tissue-based; conditions: Spicule
In short: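 P. lividus embryos (gametes by intracoelomic 0.5 M KCl, fertilized in filtered seawater, room temperature, paddle agitation 60 rpm); compound from 10 mM DMSO stock diluted 10-fold in 96% EtOH; growth of skeletal spicules scored by light microscopy at early pluteus stage.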

SMILES	EC (Paracentrotus lividus [1])	EC (Paracentrotus lividus [2])	EC (Paracentrotus lividus [3])	inhibition of growth at 10 µM [4]	also measured
O=C1CC(c2cccc(Cl)c2)c2snc(-c3ccc(F)cc3)c2N1 (centres undefined)	1 µM	4 µM	>4 µM	15.6%	–
COc1cccc(C2CC(=O)Nc3c(-c4cccc(F)c4)nsc32)c1 (centres undefined)	0.5 µM	1 to 4 µM	>4 µM	9.4%	solubility [5]: Insoluble
COc1ccc(-c2nsc3c2NC(=O)CC3c2cccc(Cl)c2)cc1OC (centres undefined)	2 µM	>4 µM	>4 µM	14%	–
COc1ccc(-c2nsc3c2NC(=O)CC3c2ccc(Cl)cc2)cc1 (centres undefined)	0.1 µM	0.2 µM	1 µM	15.7%	–
O=C1CC(c2cccc(F)c2)c2snc(-c3cccc(F)c3)c2N1 (centres undefined)	1 µM	>4 µM	>4 µM	6.4%	–
COc1cc(C2CC(=O)Nc3c(-c4cccc(F)c4)nsc32)c(OC)c2c1OCO2 (centres undefined)	>4 µM	>4 µM	>4 µM	–	–
O=C1CC(c2ccsc2)c2snc(-c3cccc(F)c3)c2N1 (centres undefined)	0.05 µM	0.5 µM	2 µM	7.8%	–
O=C1CC(c2ccc3c(c2)OCO3)c2snc(-c3cccc(F)c3)c2N1 (centres undefined)	1 µM	4 µM	>4 µM	5.2%	–
COc1ccc(-c2nsc3c2NC(=O)CC3c2ccc(F)cc2)cc1 (centres undefined)	0.01 µM	0.05 µM	0.1 µM	–	GI50 [6]: 4010 nM; IC50 [7]: > 2000 nM; IC50 [8]: > 2000 nM; IC50 [9]: > 2000 nM; IC50 [10]: 1850 nM; IC50 [11]: 440 nM; IC50 [12]: > 2000 nM; GI50 [13]: 3020 nM; IC50 [14]: 2350 nM; GI50 [15]: 2110 nM; IC50 [16]: 1820 nM; IC50 [17]: > 2000 nM
COc1ccc(C2CC(=O)Nc3c(-c4cccc(F)c4)nsc32)cc1 (centres undefined)	2 µM	>4 µM	>4 µM	5.3%	–
COc1cc(C2CC(=O)Nc3c(-c4ccccc4)nsc32)c(OC)c2c1OCO2 (centres undefined)	>4 µM	>4 µM	>4 µM	–	–
COc1ccc(-c2nsc3c2NC(=O)CC3c2cccc(F)c2)cc1 (centres undefined)	0.01 µM	0.05 µM	0.2 µM	–	GI50 [6]: 7540 nM; IC50 [7]: > 2000 nM; IC50 [8]: > 2000 nM; IC50 [9]: > 2000 nM; IC50 [10]: 1410 nM; IC50 [11]: 827 nM; IC50 [12]: > 2000 nM; GI50 [13]: 4900 nM; IC50 [14]: 1940 nM; GI50 [15]: 2960 nM; IC50 [16]: 1410 nM; IC50 [17]: > 2000 nM
O=C1CC(c2ccc(F)cc2)c2snc(-c3cccc(F)c3)c2N1 (centres undefined)	1 µM	4 µM	>4 µM	–	Activity (Paracentrotus lividus [18]): Active
COc1ccc(-c2nsc3c2NC(=O)CC3c2ccc3c(c2)OCCO3)cc1 (centres undefined)	0.01 µM	0.05 µM	0.5 µM	–	GI50 [6]: 1410 nM; IC50 [7]: 1240 nM; IC50 [8]: 659 nM; IC50 [9]: 833 nM; IC50 [10]: 451 nM; IC50 [11]: 247 nM; IC50 [12]: 1710 nM; GI50 [13]: 933 nM; IC50 [14]: 328 nM; GI50 [15]: 367 nM; IC50 [16]: 349 nM; IC50 [17]: 1360 nM
COc1ccc(C2CC(=O)Nc3c(-c4ccc(F)cc4)nsc32)cc1 (centres undefined)	2 µM	>4 µM	>4 µM	6.2%	–
COc1ccc(-c2nsc3c2NC(=O)CC3c2cc(OC)c3c(c2OC)OCO3)cc1 (centres undefined)	0.05 µM	0.2 µM	1 µM	–	–
COc1cc(C2CC(=O)Nc3c(-c4ccccc4)nsc32)cc2c1OCO2 (centres undefined)	4 µM	>4 µM	>4 µM	4.6%	–

SMILES	EC (Paracentrotus lividus [1])	EC (Paracentrotus lividus [2])	EC (Paracentrotus lividus [3])	inhibition of growth at 10 µM [4]	also measured
O=C1CC(c2cccc(Cl)c2)c2snc(-c3cccc(F)c3)c2N1 (centres undefined)	1 µM	4 µM	>4 µM	–	–
COc1ccc(-c2nsc3c2NC(=O)CC3c2cc3c(c(OC)c2OC)OCO3)cc1 (centres undefined)	0.2 µM	2 µM	>5 µM	26.9%	Activity (Paracentrotus lividus [18]): Active
COc1ccc(-c2nsc3c2NC(=O)CC3c2cc(OC)c(O)c(O)c2OC)cc1 (centres undefined)	1 µM	2 µM	>5 µM	–	–
O=C1CC(c2ccsc2)c2snc(-c3ccc(Cl)cc3)c2N1 (centres undefined)	0.01 µM	0.1 µM	0.2 µM	–	GI50 [6]: 3010 nM; IC50 [8]: 1150 nM; IC50 [9]: 1080 nM; IC50 [11]: 260 nM; IC50 [12]: 1630 nM; GI50 [13]: 1510 nM; IC50 [14]: 291 nM; GI50 [15]: 364 nM; IC50 [16]: 628 nM; IC50 [17]: > 2000 nM
COc1cc(C2CC(=O)Nc3c(-c4ccc(Cl)cc4)nsc32)c(OC)c2c1OCO2 (centres undefined)	>4 µM	>4 µM	>4 µM	7.66%	–
COc1cc(C2CC(=O)Nc3c(-c4ccc(Cl)cc4)nsc32)cc2c1OCO2 (centres undefined)	2 µM	>4 µM	>4 µM	17.8%	solubility [5]: Insoluble
O=C1CC(c2ccc3c(c2)OCO3)c2snc(-c3ccc(F)cc3)c2N1 (centres undefined)	1 µM	>4 µM	>4 µM	11.7%	–
COc1ccc(/C=C\c2cc(OC)c(OC)c(OC)c2)cc1OP(=O)([O-])[O-].[Na+].[Na+] [FOSBRETABULIN DISODIUM]	0.005 µM	0.01 µM	0.05 µM	–	IC50 [8]: 30.9 nM; IC50 [9]: 13.1 nM; IC50 [12]: 173 nM; GI50 [13]: 1.7 nM; IC50 [16]: 8.75 nM; IC50 [17]: 60 nM
COc1cc(C2CC(=O)Nc3c(-c4ccc(F)cc4)nsc32)c(OC)c2c1OCO2 (centres undefined)	>4 µM	>4 µM	>4 µM	–	Activity (Paracentrotus lividus [19]): Active
COc1cc(C2CC(=O)Nc3c(-c4cccc(F)c4)nsc32)cc2c1OCO2 (centres undefined)	4 µM	>4 µM	>4 µM	4.4%	–
O=C1CC(c2ccc(Cl)cc2)c2snc(-c3cccc(F)c3)c2N1 (centres undefined)	>4 µM	>4 µM	>4 µM	16.5%	solubility [5]: Insoluble
COc1ccc(-c2nsc3c2NC(=O)CC3c2cccc(Cl)c2)cc1 (centres undefined)	0.01 µM	0.1 µM	0.1 µM	–	GI50 [6]: 2920 nM; IC50 [7]: > 2000 nM; IC50 [8]: 1270 nM; IC50 [9]: 1300 nM; IC50 [10]: 752 nM; IC50 [11]: 749 nM; IC50 [12]: 1620 nM; GI50 [13]: 1740 nM; IC50 [14]: 174 nM; GI50 [15]: 562 nM; IC50 [16]: 792 nM; IC50 [17]: > 2000 nM
O=C1CC(c2ccsc2)c2snc(-c3ccc(F)cc3)c2N1 (centres undefined)	0.05 µM	0.2 µM	4 µM	–	–
COc1cc(C2CC(=O)Nc3c(-c4ccccc4)nsc32)c(OC)c(O)c1O (centres undefined)	>4 µM	>4 µM	>4 µM	–	–
COc1cccc(C2CC(=O)Nc3c(-c4ccc(F)cc4)nsc32)c1 (centres undefined)	1 µM	4 µM	>4 µM	15.1%	Activity (Paracentrotus lividus [18]): Active
O=C1CC(c2ccc(F)cc2)c2snc(-c3ccc(F)cc3)c2N1 (centres undefined)	1 µM	4 µM	>4 µM	4.2%	solubility [5]: Insoluble
